Data published in ChEMBL document CHEMBL1828498, “Identification and characterization of a novel integrin-linked kinase inhibitor” (J Med Chem, 2011).
Activity calls are given as the source filed them. The rule behind the calls is not given here.

Legend:
[1] = tested on: 3-phosphoinositide dependent protein kinase-2, PDK2; assay: Inhibition of PDK2 in human PC3 cells assessed as Akt Ser-473 dephosphorylation by Western blot analysis; assay type: functional, cell-based; conditions: PC-3
How it was run: (§1)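 Cells exposed 24 h in 5% FBS medium, final DMSO 0.1%; lysed in 1% SDS/10 mM EDTA/50 mM Tris pH 8.1, equal protein on SDS-PAGE, nitrocellulose, primary antibody 1:1000 at 4°C for 2 h, HRP secondary 1:5000, ECL detection; blots representative of three independent experiments.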

[2] = target: T1, 3-phosphoinositide-dependent protein kinase 1 (Homo sapiens) (UniProt O15530); assay: Inhibition of PDK2 in human PC3 cells assessed as Akt Thr-308 dephosphorylation by Western blot analysis; assay type: functional, cell-based; conditions: PC-3; how it was run: as §1
T1 sequence (whole entry): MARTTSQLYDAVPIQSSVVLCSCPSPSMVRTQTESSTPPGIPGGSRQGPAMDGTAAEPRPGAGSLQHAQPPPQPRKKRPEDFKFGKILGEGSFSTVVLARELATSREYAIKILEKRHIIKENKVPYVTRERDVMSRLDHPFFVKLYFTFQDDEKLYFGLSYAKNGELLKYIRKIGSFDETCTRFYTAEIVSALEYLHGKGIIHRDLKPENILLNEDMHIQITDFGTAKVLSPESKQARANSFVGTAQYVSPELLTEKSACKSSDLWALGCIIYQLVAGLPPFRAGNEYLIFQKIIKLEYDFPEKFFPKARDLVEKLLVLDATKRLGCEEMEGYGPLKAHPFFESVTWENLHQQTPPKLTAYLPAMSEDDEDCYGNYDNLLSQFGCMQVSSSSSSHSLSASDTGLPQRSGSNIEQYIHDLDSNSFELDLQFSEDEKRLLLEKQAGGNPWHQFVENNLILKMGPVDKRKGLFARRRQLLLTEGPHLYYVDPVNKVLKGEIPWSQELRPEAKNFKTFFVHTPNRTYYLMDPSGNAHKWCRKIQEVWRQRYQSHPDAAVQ

| SMILES | inhibition [2] | inhibition [1] |
| --- | --- | --- |
| CCC(C)C(N)C(=O)Nc1ccc(-n2nc(C(F)(F)F)cc2-c2ccc(-c3ccc(C(F)(F)F)cc3)cc2)cc1 (configuration not stated) | inactive | inactive |
| FC(F)(F)c1ccc(-c2ccc(-c3cc(C(F)(F)F)nn3-c3ccc(N4CCNCC4)cc3)cc2)cc1 | inactive | inactive |
| NCCC(=O)Nc1ccc(-n2nc(C(F)(F)F)cc2-c2ccc3ccc4ccccc4c3c2)cc1 | inactive | inactive |
| NS(=O)(=O)Nc1ccc(-n2nc(C(F)(F)F)cc2-c2ccc3c(ccc4ccccc43)c2)cc1 | inactive | inactive |
| CCNC(=O)c1cc(-c2ccc3ccc4ccccc4c3c2)n(-c2ccc(NC(=O)CCN)cc2)n1 | inactive | inactive |
| CNC(=O)c1cc(-c2ccc3c(ccc4ccccc43)c2)n(-c2ccc(NC(=O)CN)cc2)n1 | inactive | inactive |
| CNC(=O)c1cc(-c2ccc(-c3ccc(C(F)(F)F)cc3)cc2)n(-c2ccc(NC(=O)CCN)cc2)n1 | inactive | inactive |
| CC(C)NC(=O)CCc1cc(-c2ccc(-c3ccc(C(F)(F)F)cc3)cc2)n(-c2ccc(NC(=O)CCN)cc2)n1 | inactive | inactive |
| CNC(=O)c1cc(-c2ccc(-c3ccc(C(F)(F)F)cc3)cc2)n(-c2ccc(N3CCNCC3)cc2)n1 | inactive | inactive |
| CNC(=O)CCc1cc(-c2ccc(-c3ccc(C#N)cc3)cc2)n(-c2ccc(N3CCNCC3)cc2)n1 | inactive | inactive |
| CCNC(=O)CCc1cc(-c2ccc(-c3ccc(C(F)(F)F)cc3)cc2)n(-c2ccc(N3CCNCC3)cc2)n1 | inactive | Active |
| NC(Cc1ccccc1)C(=O)Nc1ccc(-n2nc(C(F)(F)F)cc2-c2ccc(-c3ccc(C(F)(F)F)cc3)cc2)cc1 (configuration not stated) | inactive | inactive |
| CNC(=O)c1cc(-c2ccc3c(ccc4ccccc43)c2)n(-c2ccc(NC(=O)CCN)cc2)n1 | inactive | inactive |
| CNC(=O)CCc1cc(-c2ccc(-c3ccc(C(F)(F)F)cc3)cc2)n(-c2ccc(N3CCOCC3)cc2)n1 | inactive | inactive |
| NCC(=O)Nc1ccc(-n2nc(C(F)(F)F)cc2-c2ccc3c(c2)oc2ccccc23)cc1 | inactive | inactive |
| NCCCC[C@H](N)C(=O)Nc1ccc(-n2nc(C(F)(F)F)cc2-c2ccc3c(ccc4ccccc43)c2)cc1 | inactive | inactive |
| CCNC(=O)c1cc(-c2ccc(-c3ccc(C(F)(F)F)cc3)cc2)n(-c2ccc(NC(=O)CCN)cc2)n1 | inactive | inactive |
| NCC(=O)Nc1ccc(-n2nc(C(F)(F)F)cc2-c2ccc3ccc4ccccc4c3c2)cc1 | inactive | inactive |
| CNC(=O)CCc1cc(-c2ccc(-c3ccc(C(F)(F)F)cc3)cc2)n(-c2ccc(NC(=O)CCN)cc2)n1 | inactive | inactive |
| NCCCC[C@H](N)C(=O)Nc1ccc(-n2nc(C(F)(F)F)cc2-c2ccc(-c3ccc(C(F)(F)F)cc3)cc2)cc1 | inactive | inactive |
| CNC(=O)CCc1cc(-c2ccc3c(ccc4ccccc43)c2)n(-c2ccc(N3CCNCC3)cc2)n1 | inactive | inactive |
| NCCCC[C@@H](N)C(=O)Nc1ccc(-n2nc(C(F)(F)F)cc2-c2ccc3c(ccc4ccccc43)c2)cc1 | inactive | inactive |
| CCNC(=O)c1cc(-c2ccc3ccc4ccccc4c3c2)n(-c2ccc(NC(=O)CN)cc2)n1 | inactive | inactive |
| NCCC(=O)Nc1ccc(-n2nc(C(F)(F)F)cc2-c2ccc3c(c2)oc2ccccc23)cc1 | inactive | inactive |
| CNC(=O)c1cc(-c2ccc3ccc4ccccc4c3c2)n(-c2ccc(NC(=O)CN)cc2)n1 | inactive | inactive |
| NCCC(=O)Nc1ccc(-n2nc(C(F)(F)F)cc2-c2ccc(-c3ccc(C(F)(F)F)cc3)cc2)cc1 | inactive | inactive |
| CC(C)CC(N)C(=O)Nc1ccc(-n2nc(C(F)(F)F)cc2-c2ccc(-c3ccc(C(F)(F)F)cc3)cc2)cc1 (configuration not stated) | inactive | inactive |
| CC(C)NC(=O)c1cc(-c2ccc(-c3ccc(C(F)(F)F)cc3)cc2)n(-c2ccc(NC(=O)CCN)cc2)n1 | inactive | inactive |
| CCNC(=O)CCc1cc(-c2ccc(-c3ccc(C(F)(F)F)cc3)cc2)n(-c2ccc(NC(=O)CCN)cc2)n1 | inactive | inactive |

More lines, main results first:

| inhibition [2] | SMILES | inhibition [1] |
| --- | --- | --- |
| inactive | O=C1CCC(=O)N1c1ccc(-n2nc(C(F)(F)F)cc2-c2ccc3c(ccc4ccccc43)c2)cc1 | inactive |
| inactive | NC(=O)CCNc1ccc(-n2nc(C(F)(F)F)cc2-c2ccc3c(ccc4ccccc43)c2)cc1 | inactive |
| inactive | NC(=O)c1ccc(C(=O)N2CCN(c3ccc(-n4nc(C(F)(F)F)cc4-c4ccc5c(ccc6ccccc65)c4)cc3)CC2)cc1 | inactive |
| inactive | COc1cc([N+](=O)[O-])ccc1S(=O)(=O)N1CCN(c2ccc(-n3nc(C(F)(F)F)cc3-c3ccc4c(ccc5ccccc54)c3)cc2)CC1 | inactive |
| inactive | NC(=O)CNc1ccc(-n2nc(C(F)(F)F)cc2-c2ccc3c(ccc4ccccc43)c2)cc1 | inactive |
| inactive | N#Cc1cccc(C(=O)N2CCN(c3ccc(-n4nc(C(F)(F)F)cc4-c4ccc5c(ccc6ccccc65)c4)cc3)CC2)c1 | inactive |
| inactive | NS(=O)(=O)c1ccc(-n2nc(C(F)(F)F)cc2-c2ccc3c(ccc4ccccc43)c2)cc1 | inactive |
| inactive | O=C(c1ccc(OC(F)(F)F)cc1)N1CCN(c2ccc(-n3nc(C(F)(F)F)cc3-c3ccc4c(ccc5ccccc54)c3)cc2)CC1 | inactive |
| inactive | CC(=O)Nc1ccc(S(=O)(=O)N2CCN(c3ccc(-n4nc(C(F)(F)F)cc4-c4ccc5c(ccc6ccccc65)c4)cc3)CC2)cc1 | inactive |
| inactive | O=C(c1cccc([N+](=O)[O-])c1)N1CCN(c2ccc(-n3nc(C(F)(F)F)cc3-c3ccc4c(ccc5ccccc54)c3)cc2)CC1 | inactive |
| inactive | O=C(c1ccc(Cl)c([N+](=O)[O-])c1)N1CCN(c2ccc(-n3nc(C(F)(F)F)cc3-c3ccc4c(ccc5ccccc54)c3)cc2)CC1 | inactive |
| inactive | O=C(Nc1ccc(-n2nc(C(F)(F)F)cc2-c2ccc3c(ccc4ccccc43)c2)cc1)N1CCOCC1 | inactive |
| inactive | O=C(c1ccncc1)N1CCN(c2ccc(-n3nc(C(F)(F)F)cc3-c3ccc4c(ccc5ccccc54)c3)cc2)CC1 | inactive |
| inactive | O=C(c1ccc([N+](=O)[O-])cc1)N1CCN(c2ccc(-n3nc(C(F)(F)F)cc3-c3ccc4c(ccc5ccccc54)c3)cc2)CC1 | inactive |
| inactive | O=[N+]([O-])c1ccc(S(=O)(=O)N2CCN(c3ccc(-n4nc(C(F)(F)F)cc4-c4ccc5c(ccc6ccccc65)c4)cc3)CC2)cc1 | inactive |
| inactive | Nc1ccc(C(=O)N2CCN(c3ccc(-n4nc(C(F)(F)F)cc4-c4ccc5c(ccc6ccccc65)c4)cc3)CC2)cc1 | inactive |
| inactive | NC(=O)c1cccc(C(=O)N2CCN(c3ccc(-n4nc(C(F)(F)F)cc4-c4ccc5c(ccc6ccccc65)c4)cc3)CC2)c1 | inactive |
| inactive | O=[N+]([O-])c1ccc(S(=O)(=O)N2CCN(c3ccc(-n4nc(C(F)(F)F)cc4-c4ccc5c(ccc6ccccc65)c4)cc3)CC2)c([N+](=O)[O-])c1 | inactive |
| inactive | NCCC(=O)Nc1ccc(-n2nc(C(F)(F)F)cc2-c2ccc3c(ccc4ccccc43)c2)cc1 | inactive |
| inactive | CC(=O)c1cc(C(=O)N2CCN(c3ccc(-n4nc(C(F)(F)F)cc4-c4ccc5c(ccc6ccccc65)c4)cc3)CC2)ccc1Cl | inactive |
| inactive | COc1ccc(S(=O)(=O)N2CCN(c3ccc(-n4nc(C(F)(F)F)cc4-c4ccc5c(ccc6ccccc65)c4)cc3)CC2)cc1 | inactive |
| inactive | CC(=O)c1ccc(S(=O)(=O)N2CCN(c3ccc(-n4nc(C(F)(F)F)cc4-c4ccc5c(ccc6ccccc65)c4)cc3)CC2)cc1 | inactive |
